The record followed here is ChEMBL document CHEMBL1123529, “Analogues of substance P. Peptides containing D-amino acid residues in various positions of substance P and displaying agonist or receptor selective antagonist effects” (1986).

Assay [1] deals with Substance-P receptor (Rattus norvegicus) (UniProt P14600). Description: Antagonistic activity against Substance P receptor in rat spinal cord at concentration of 50 uM.
Assay [2] addresses Substance-P receptor (Cavia porcellus) (UniProt P30547). The experiment in a line: Antagonistic activity against Substance P receptor in guinea pig ileum at concentration of 5 uM. In kind it is functional, tissue-based. The method in brief: (§1)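 Distal ileum from Dunkin-Hartley guinea pigs (300-350 g, both sexes) in a Krebs organ bath at 37 °C, gassed with 95% O2/5% CO2. Agonist (SP or SP(6-11)) dose-response curves run on a 3-min cycle with 1-min contact, with and without antagonist. Dose ratio = agonist EC50 with antagonist / EC50 alone. At least two preparations per compound; ratios below 2 taken as insignificant.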

The nature of assay [3]: In vitro antagonistic activity against Substance P(6-11) in guinea pig ileum at concentration of 10 uM. Format: functional, Cavia porcellus. The method in brief: (§2)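 Dose-response curves used a 3-min cycle with 1-min contact and washout, with SP or SP(6-11)-hexapeptide as agonist. Dose ratio is the agonist EC50 with antagonist divided by the EC50 alone. At least two preparations per compound; ratios under 2 were considered insignificant.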

Assay [4] can be described thus: In vitro antagonistic activity against Substance P on guinea pig ileum at concentration of 10 uM. In kind it is functional, Cavia porcellus. The gist of the method: as §2
For assay [5], the target named is Substance-P receptor (Rattus norvegicus) (UniProt P14600). The experiment in a line: Antagonistic activity against Substance P(6-11) receptor in rat spinal cord at concentration of 50 uM.
Assay [6] shares this target. The experiment in a line: Antagonistic activity against Substance P(6-11) receptor in rat spinal cord at concentration of 5 uM.
Assay [7] addresses Metabotropic glutamate receptor 3 (Rattus norvegicus) (UniProt P31422). Description: Antagonistic activity against Glutamate receptor in rat spinal cord at concentration of 5 uM. In kind it is functional, tissue-based. The gist of the method: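 Neonatal hemisectioned spinal cord from Wistar rats (Alderley Park strain, 2-7 days old), anaesthetised with intraperitoneal urethane (25% w/v, […]) and then decapitated. Cord superfused with oxygenated medium at 1 mL/min. Agonist (SP, SP(6-11), glutamate or carbachol) applied as 2-mL doses in the superfusate. Antagonist superfused for at least 15 min before agonists were retested. Read-out: % change in ventral root–cord DC potential response amplitude.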

Assay [8] has as its target Substance-P receptor (Rattus norvegicus) (UniProt P14600). Description: Antagonistic activity against Substance P receptor in rat spinal cord at concentration of 5 uM.
Assay [9] deals with Substance-P receptor (Cavia porcellus) (UniProt P30547). The experiment in a line: Antagonistic activity against Substance P(6-11) receptor in guinea pig ileum at concentration of 5 uM. Format: functional, tissue-based. The method in brief:
as §1

Assay [10] shares this target. The experiment in a line: Evaluated in vitro for percent agonist activity in guinea pig ileum (substance P receptor). In kind it is functional, tissue-based.
For assay [11] the target is unchanged. Description: Antagonistic activity against Substance P(6-11) receptor in guinea pig ileum at concentration of 14 uM. In kind it is functional, tissue-based. The method in brief:
as §1

Assay [12] shares this target. Description: Antagonistic activity against Substance P receptor in guinea pig ileum at concentration of 14 uM. In kind it is functional, tissue-based. The method in brief: as §1
The target is the same in assay [13]. Description: Antagonistic activity against Substance P receptor in guinea pig ileum at concentration of 100 uM. In kind it is functional, tissue-based. The method in brief: as §1
For assay [14] the target is unchanged. The experiment in a line: Antagonistic activity against Substance P(6-11) receptor in guinea pig ileum at concentration of 100 uM. In kind it is functional, tissue-based. The method in brief:
as §1

The target is the same in assay [15]. Description: Antagonistic activity against Substance P(6-11) receptor in guinea pig ileum at concentration of 10 uM. In kind it is functional, tissue-based. The method in brief: as §1
The target is the same in assay [16]. Description: Antagonistic activity against Substance P in guinea pig ileum at concentration of 1 uM. In kind it is functional, tissue-based. The method in brief:
as §1

The target is the same in assay [17]. The experiment in a line: Antagonistic activity against Substance P in guinea pig ileum at concentration of 10 uM. Format: functional, tissue-based. The gist of the method:
as §1

Assay [18] has the same target. Description: Antagonistic activity against Substance P(6-11) receptor in guinea pig ileum at concentration of 1 uM. In kind it is functional, tissue-based. The gist of the method:
as §1

Substance-P receptor (Rattus norvegicus), sequence (P14600 whole entry, looked up): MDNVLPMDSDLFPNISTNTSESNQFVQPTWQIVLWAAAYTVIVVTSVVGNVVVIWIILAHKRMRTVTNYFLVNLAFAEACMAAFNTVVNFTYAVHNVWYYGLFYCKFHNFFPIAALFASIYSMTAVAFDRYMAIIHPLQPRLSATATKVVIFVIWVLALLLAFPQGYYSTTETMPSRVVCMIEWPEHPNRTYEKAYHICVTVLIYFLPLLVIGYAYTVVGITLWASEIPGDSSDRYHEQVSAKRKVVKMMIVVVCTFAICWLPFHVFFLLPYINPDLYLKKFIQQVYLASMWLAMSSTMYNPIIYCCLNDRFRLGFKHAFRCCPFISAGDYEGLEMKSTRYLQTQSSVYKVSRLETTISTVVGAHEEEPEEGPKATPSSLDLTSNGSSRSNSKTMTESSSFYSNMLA
Substance-P receptor (Cavia porcellus), sequence (P30547 whole entry): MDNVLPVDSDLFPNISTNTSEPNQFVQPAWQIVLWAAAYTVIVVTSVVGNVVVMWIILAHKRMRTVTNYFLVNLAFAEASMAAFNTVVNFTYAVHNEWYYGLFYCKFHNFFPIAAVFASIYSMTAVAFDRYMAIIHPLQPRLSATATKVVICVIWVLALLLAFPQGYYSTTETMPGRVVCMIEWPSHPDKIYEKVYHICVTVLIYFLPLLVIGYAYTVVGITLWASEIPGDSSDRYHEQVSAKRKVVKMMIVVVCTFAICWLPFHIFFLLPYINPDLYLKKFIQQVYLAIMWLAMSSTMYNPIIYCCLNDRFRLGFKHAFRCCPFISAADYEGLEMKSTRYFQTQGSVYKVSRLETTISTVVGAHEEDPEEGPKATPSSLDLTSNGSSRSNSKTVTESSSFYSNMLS
Metabotropic glutamate receptor 3 (Rattus norvegicus), sequence (P31422 23-879 limits assumed): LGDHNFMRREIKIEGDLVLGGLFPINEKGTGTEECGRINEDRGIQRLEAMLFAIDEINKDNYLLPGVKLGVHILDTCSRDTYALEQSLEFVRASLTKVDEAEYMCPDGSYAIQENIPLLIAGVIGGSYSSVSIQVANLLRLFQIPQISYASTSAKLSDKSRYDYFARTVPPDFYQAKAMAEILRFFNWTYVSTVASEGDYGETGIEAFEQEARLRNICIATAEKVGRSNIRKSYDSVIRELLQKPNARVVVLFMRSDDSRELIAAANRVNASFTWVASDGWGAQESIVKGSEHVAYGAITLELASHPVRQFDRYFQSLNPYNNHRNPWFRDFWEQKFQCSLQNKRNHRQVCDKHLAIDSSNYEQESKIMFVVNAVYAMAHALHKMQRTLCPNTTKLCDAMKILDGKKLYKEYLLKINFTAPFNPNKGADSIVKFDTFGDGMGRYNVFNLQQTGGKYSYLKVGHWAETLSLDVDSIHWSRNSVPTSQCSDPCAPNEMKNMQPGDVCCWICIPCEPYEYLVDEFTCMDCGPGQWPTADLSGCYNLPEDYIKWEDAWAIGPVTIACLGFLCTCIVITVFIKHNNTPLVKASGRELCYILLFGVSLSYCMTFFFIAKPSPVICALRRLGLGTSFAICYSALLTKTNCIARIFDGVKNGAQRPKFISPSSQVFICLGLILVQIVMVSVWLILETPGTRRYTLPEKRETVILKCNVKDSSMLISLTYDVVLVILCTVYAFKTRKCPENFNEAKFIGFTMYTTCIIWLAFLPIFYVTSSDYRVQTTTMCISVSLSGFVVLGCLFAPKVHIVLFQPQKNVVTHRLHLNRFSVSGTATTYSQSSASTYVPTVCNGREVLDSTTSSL

In the case of `CSCC[C@@H](NC(=O)[C@H](CC(C)C)NC(=O)[C@@H](Cc1c[nH]c2ccccc12)NC(=O)C(Cc1ccccc1)NC(=O)[C@@H](Cc1c[nH]c2ccccc12)NC(=O)[C@H](CCC(N)=O)NC(=O)[C@H](CCC(N)=O)NC(=O)C1CCCN1C(=O)[C@H](CCCCN)NC(=O)C1CCCN1C(=O)[C@@H](N)CCCN=C(N)N)C(=O)O` (stereo in doubt), the Change in amplitude response in assay [1] is 16%; in [5], -100%; in assay [6] it was -62%; in assay [7] it was -20%; in assay [8], 21%. In addition, the Activity is 6.3 dose ratio in assay [2], 4.3 dose ratio in assay [3], 5.3 dose ratio in [4] and 3.4 dose ratio in [9].
In the case of `COC(=O)[C@@H](CCSC)NC(=O)[C@H](CC(C)C)NC(=O)CNC(=O)[C@H](Cc1ccccc1)NC(=O)[C@H](Cc1ccccc1)NC(=O)[C@@H]1CCCN1C(=O)[C@H]1CCCN1C(=O)[C@@H]1CCCN1C(=O)[C@H](CCCCNC(=O)OCc1ccccc1)NC(=O)[C@@H]1CCCN1C(=O)[C@H](CCCN=C(N)N)NC(=O)OCc1ccccc1`, in assay [10], the SP turned out to be 0.004%. Also, the Activity in [11] and in [12] was < 2 dose ratio throughout.
As to `COC(=O)[C@@H](CCSC)NC(=O)[C@H](CC(C)C)NC(=O)CNC(=O)[C@H](Cc1c[nH]c2ccccc12)NC(=O)[C@@H](Cc1c[nH]c2ccccc12)NC(=O)[C@H](CCC(N)=O)NC(=O)[C@H](CCC(N)=O)NC(=O)[C@@H]1CCCN1C(=O)[C@H](CCCCN)NC(=O)[C@@H]1CCCN1C(=O)[C@@H](N)CCCN=C(N)N`, the SP in assay [10] is < 0.0001%. Also, the Activity in assay [13] and in assay [14] was < 2 dose ratio throughout.
Turning to `CSCC[C@@H](NC(=O)[C@H](CC(C)C)NC(=O)CNC(=O)[C@H](Cc1c[nH]c2ccccc12)NC(=O)[C@@H](Cc1c[nH]c2ccccc12)NC(=O)[C@H](CCC(N)=O)NC(=O)[C@H](CCC(N)=O)NC(=O)[C@@H]1CCCN1C(=O)[C@H](CCCCNC(=O)OCc1ccccc1)NC(=O)[C@@H]1CCCN1C(=O)[C@H](CCCN=C(N)N)NC(=O)OCc1ccccc1)C(=O)O`, the SP in assay [10] was found to be 0%. In addition, the Activity in assay [15] was 18 dose ratio; in assay [16] it was 1.1 dose ratio; in assay [17], 14.6 dose ratio; in assay [18], 1.8 dose ratio.
